Assay results reported in ChEMBL document CHEMBL1144663, “1-Aryl-tetrahydroisoquinoline analogs as active anti-HIV agents in vitro” (Bioorg Med Chem Lett, 2008).
In brackets after ≈: the same amount, converted by molar mass.

test system: Human immunodeficiency virus 1; assay: Antiviral activity against HIV1 3B in C8166 cells by syncytium reduction assay; format: functional, organism-based; conditions: Human immunodeficiency virus 1, 3B
Outline: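 C8166 cells (4 × 10⁵/mL) exposed to serial compound concentrations and infected with HIV-1 IIIB at MOI 0.06; zidovudine positive control. After 3 days of culture, syncytia counted per well by inverted microscopy; percent inhibition versus infected untreated control; EC50 is concentration protecting cells from viral cytopathogenicity by 50%.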

Row | Structure (SMILES) | EC50 [µM]
1 | COc1ccccc1C1NCCc2cc(O)c(O)cc21 (centres undefined) | 42.2
2 | COc1cc2c(cc1OC)C(c1ccco1)NCC2 (centres undefined) | 152
3 | Oc1cc2c(cc1O)C(c1cccc(Br)c1)NCC2 (centres undefined) | 53.5
4 | Oc1cc2c(cc1O)C(c1ccccn1)NCC2 (centres undefined) | 48.4
5 | Oc1cc2c(cc1O)C(c1ccc(C(F)(F)F)cc1)NCC2 (centres undefined) | 27.6
6 | COc1ccc(C2NCCc3cc(OC)c(OC)cc32)c(OC)c1 (centres undefined) | 43.8
7 | COc1cc2c(cc1OC)C(c1cccc(Cl)c1)NCC2 (centres undefined) | 31.8
8 | Oc1cc2c(cc1O)C(c1ccccc1Br)NCC2 (centres undefined) | 23.7
9 | Cc1ccccc1C1NCCc2cc(O)c(O)cc21 (centres undefined) | 61.9
10 | COc1ccc(C2NCCc3cc(O)c(O)cc32)cc1 (centres undefined) | 34.1
11 | COc1cc2c(cc1OC)C(c1ccccc1Cl)NCC2 (centres undefined) | 58.4
12 | Oc1cc2c(cc1O)C(c1cccc3ccccc13)NCC2 (centres undefined) | 33.2
13 | N#Cc1ccc(C2NCCc3cc(O)c(O)cc32)cc1 (centres undefined) | 53.7
14 | COc1cc2c(cc1OC)C(c1ccc3ccccc3c1)NCC2 (centres undefined) | 6.9
15 | Oc1cc2c(cc1O)C(c1ccco1)NCC2 (centres undefined) | 61.7
16 | Oc1cc2c(cc1O)C(c1ccccc1F)NCC2 (centres undefined) | 58.4
17 | COc1cc2c(cc1OC)C(c1ccccc1)NCC2 (centres undefined) | 120
18 | Cc1ccc(C2NCCc3cc(O)c(O)cc32)cc1 (centres undefined) | 8.2

Row | Structure (SMILES) | EC50 [µM]
19 | COc1cc2c(cc1OC)C(c1ccc(Br)cc1)NCC2 (centres undefined) | 16.9
20 | Oc1cc2c(cc1O)C(c1cccc(Cl)c1)NCC2 (centres undefined) | 4.6
21 | COc1cc2c(cc1OC)C(c1cccc3ccccc13)NCC2 (centres undefined) | 22.6
22 | COc1cc2c(cc1OC)C(c1cccc(Br)c1)NCC2 (centres undefined) | 43.5
23 | COc1cc2c(cc1OC)C(c1ccccc1OC)NCC2 (centres undefined) | 45.9
24 | Oc1cc2c(cc1O)C(c1ccccc1)NCC2 (centres undefined) | 67.3
25 | COc1cc2c(cc1OC)C(c1ccccc1F)NCC2 (centres undefined) | 69
26 | COc1cc2c(cc1OC)C(c1ccc(C)cc1)NCC2 (centres undefined) | 67.3
27 | Cc1cn([C@H]2C[C@H](N=[N+]=[N-])[C@@H](CO)O2)c(=O)[nH]c1=O [ZIDOVUDINE] | 0.011
28 | COc1cc2c(cc1OC)C(c1ccccn1)NCC2 (centres undefined) | 171
29 | COc1cc2c(cc1OC)C(c1ccc(C(F)(F)F)cc1)NCC2 (centres undefined) | 27.8
30 | Oc1cc2c(cc1O)C(c1ccccc1Cl)NCC2 (centres undefined) | 51.8
31 | Oc1cc2c(cc1O)C(c1ccc(Br)cc1)NCC2 (centres undefined) | 36.2
32 | COc1cc2c(cc1OC)C(c1ccccc1C)NCC2 (centres undefined) | 42.5
33 | COc1cc2c(cc1OC)C(c1ccccc1Br)NCC2 (centres undefined) | 31.3
34 | COc1ccc(C2NCCc3cc(OC)c(OC)cc32)cc1 (centres undefined) | 127
35 | Oc1cc2c(cc1O)C(c1ccc3ccccc3c1)NCC2 (centres undefined) | 5.3
36 | COc1ccc(C2NCCc3cc(O)c(O)cc32)c(OC)c1 (centres undefined) | 46.5

test system: not listed separately; assay: Cytotoxicity against human C8166 cells after 72 hrs by MTT method; format: cell-based; conditions: not given
Outline: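 Supernatant discarded, MTT (5 mg/mL in PBS) added for 4 h, formazan dissolved in 50% DMF–20% SDS, absorbance 595/630 nm. CC50 (50% reduction of viable cells) taken from dose–response curve.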

Row | Structure (SMILES) | CC50 at 72 h [µM]
37 | COc1ccccc1C1NCCc2cc(O)c(O)cc21 (centres undefined) | > 738
38 | COc1cc2c(cc1OC)C(c1ccco1)NCC2 (centres undefined) | 572
39 | Oc1cc2c(cc1O)C(c1cccc(Br)c1)NCC2 (centres undefined) | > 625
40 | Oc1cc2c(cc1O)C(c1ccccn1)NCC2 (centres undefined) | > 826
41 | Oc1cc2c(cc1O)C(c1ccc(C(F)(F)F)cc1)NCC2 (centres undefined) | 42.3
42 | COc1ccc(C2NCCc3cc(OC)c(OC)cc32)c(OC)c1 (centres undefined) | 227
43 | COc1cc2c(cc1OC)C(c1cccc(Cl)c1)NCC2 (centres undefined) | 184
44 | Oc1cc2c(cc1O)C(c1ccccc1Br)NCC2 (centres undefined) | > 625
45 | Cc1ccccc1C1NCCc2cc(O)c(O)cc21 (centres undefined) | > 784
46 | COc1ccc(C2NCCc3cc(O)c(O)cc32)cc1 (centres undefined) | > 738
47 | COc1cc2c(cc1OC)C(c1ccccc1Cl)NCC2 (centres undefined) | 249
48 | Oc1cc2c(cc1O)C(c1cccc3ccccc13)NCC2 (centres undefined) | 47.4
49 | N#Cc1ccc(C2NCCc3cc(O)c(O)cc32)cc1 (centres undefined) | > 752
50 | COc1cc2c(cc1OC)C(c1ccc3ccccc3c1)NCC2 (centres undefined) | 54.6
51 | Oc1cc2c(cc1O)C(c1ccco1)NCC2 (centres undefined) | > 866
52 | Oc1cc2c(cc1O)C(c1ccccc1F)NCC2 (centres undefined) | > 772
53 | COc1cc2c(cc1OC)C(c1ccccc1)NCC2 (centres undefined) | 294
54 | Cc1ccc(C2NCCc3cc(O)c(O)cc32)cc1 (centres undefined) | > 784

Row | Structure (SMILES) | CC50 at 72 h [µM]
55 | COc1cc2c(cc1OC)C(c1ccc(Br)cc1)NCC2 (centres undefined) | 37.9
56 | Oc1cc2c(cc1O)C(c1cccc(Cl)c1)NCC2 (centres undefined) | > 727
57 | COc1cc2c(cc1OC)C(c1cccc3ccccc13)NCC2 (centres undefined) | 64.8
58 | COc1cc2c(cc1OC)C(c1cccc(Br)c1)NCC2 (centres undefined) | 107
59 | COc1cc2c(cc1OC)C(c1ccccc1OC)NCC2 (centres undefined) | 555
60 | Oc1cc2c(cc1O)C(c1ccccc1)NCC2 (centres undefined) | > 830
61 | COc1cc2c(cc1OC)C(c1ccccc1F)NCC2 (centres undefined) | 175
62 | COc1cc2c(cc1OC)C(c1ccc(C)cc1)NCC2 (centres undefined) | 281
63 | Cc1cn([C@H]2C[C@H](N=[N+]=[N-])[C@@H](CO)O2)c(=O)[nH]c1=O [ZIDOVUDINE] | > 749
64 | COc1cc2c(cc1OC)C(c1ccccn1)NCC2 (centres undefined) | 444
65 | COc1cc2c(cc1OC)C(c1ccc(C(F)(F)F)cc1)NCC2 (centres undefined) | 30.9
66 | Oc1cc2c(cc1O)C(c1ccccc1Cl)NCC2 (centres undefined) | > 727
67 | Oc1cc2c(cc1O)C(c1ccc(Br)cc1)NCC2 (centres undefined) | > 625
68 | COc1cc2c(cc1OC)C(c1ccccc1C)NCC2 (centres undefined) | 197
69 | COc1cc2c(cc1OC)C(c1ccccc1Br)NCC2 (centres undefined) | 89
70 | COc1ccc(C2NCCc3cc(OC)c(OC)cc32)cc1 (centres undefined) | 312
71 | Oc1cc2c(cc1O)C(c1ccc3ccccc3c1)NCC2 (centres undefined) | > 687
72 | COc1ccc(C2NCCc3cc(O)c(O)cc32)c(OC)c1 (centres undefined) | > 664

test system: not listed separately; assay: Selectivity index, ratio of CC50 for C8166 cells to EC50 for HIV1 3B; format: functional; conditions: not given
Outline: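 Ratio of CC50 (MTT, uninfected C8166, 72 h) to EC50 (syncytium reduction, HIV-1 IIIB-infected C8166, MOI 0.06, 3 days), both determined in this work.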

Row | Structure (SMILES) | Ratio CC50/EC50
73 | COc1ccccc1C1NCCc2cc(O)c(O)cc21 (centres undefined) | >18
74 | COc1cc2c(cc1OC)C(c1ccco1)NCC2 (centres undefined) | 3.8
75 | Oc1cc2c(cc1O)C(c1cccc(Br)c1)NCC2 (centres undefined) | >12
76 | Oc1cc2c(cc1O)C(c1ccccn1)NCC2 (centres undefined) | >11
77 | Oc1cc2c(cc1O)C(c1ccc(C(F)(F)F)cc1)NCC2 (centres undefined) | 1.5
78 | COc1ccc(C2NCCc3cc(OC)c(OC)cc32)c(OC)c1 (centres undefined) | 5.2
79 | COc1cc2c(cc1OC)C(c1cccc(Cl)c1)NCC2 (centres undefined) | 5.9
80 | Oc1cc2c(cc1O)C(c1ccccc1Br)NCC2 (centres undefined) | >26
81 | Cc1ccccc1C1NCCc2cc(O)c(O)cc21 (centres undefined) | >13
82 | COc1ccc(C2NCCc3cc(O)c(O)cc32)cc1 (centres undefined) | >22
83 | COc1cc2c(cc1OC)C(c1ccccc1Cl)NCC2 (centres undefined) | 4.3
84 | Oc1cc2c(cc1O)C(c1cccc3ccccc13)NCC2 (centres undefined) | 1.9
85 | N#Cc1ccc(C2NCCc3cc(O)c(O)cc32)cc1 (centres undefined) | >14
86 | COc1cc2c(cc1OC)C(c1ccc3ccccc3c1)NCC2 (centres undefined) | 7.9
87 | Oc1cc2c(cc1O)C(c1ccco1)NCC2 (centres undefined) | >14
88 | Oc1cc2c(cc1O)C(c1ccccc1F)NCC2 (centres undefined) | >13
89 | COc1cc2c(cc1OC)C(c1ccccc1)NCC2 (centres undefined) | 2.4
90 | Cc1ccc(C2NCCc3cc(O)c(O)cc32)cc1 (centres undefined) | >95

Row | Structure (SMILES) | Ratio CC50/EC50
91 | COc1cc2c(cc1OC)C(c1ccc(Br)cc1)NCC2 (centres undefined) | 2.2
92 | Oc1cc2c(cc1O)C(c1cccc(Cl)c1)NCC2 (centres undefined) | >159
93 | COc1cc2c(cc1OC)C(c1cccc3ccccc13)NCC2 (centres undefined) | 2.9
94 | COc1cc2c(cc1OC)C(c1cccc(Br)c1)NCC2 (centres undefined) | 2.4
95 | COc1cc2c(cc1OC)C(c1ccccc1OC)NCC2 (centres undefined) | 12
96 | Oc1cc2c(cc1O)C(c1ccccc1)NCC2 (centres undefined) | >12
97 | COc1cc2c(cc1OC)C(c1ccccc1F)NCC2 (centres undefined) | 2.8
98 | COc1cc2c(cc1OC)C(c1ccc(C)cc1)NCC2 (centres undefined) | 4.2
99 | Cc1cn([C@H]2C[C@H](N=[N+]=[N-])[C@@H](CO)O2)c(=O)[nH]c1=O [ZIDOVUDINE] | >68091
100 | COc1cc2c(cc1OC)C(c1ccccn1)NCC2 (centres undefined) | 2.8
101 | COc1cc2c(cc1OC)C(c1ccc(C(F)(F)F)cc1)NCC2 (centres undefined) | <1
102 | Oc1cc2c(cc1O)C(c1ccccc1Cl)NCC2 (centres undefined) | >14
103 | Oc1cc2c(cc1O)C(c1ccc(Br)cc1)NCC2 (centres undefined) | >18
104 | COc1cc2c(cc1OC)C(c1ccccc1C)NCC2 (centres undefined) | 4.6
105 | COc1cc2c(cc1OC)C(c1ccccc1Br)NCC2 (centres undefined) | 2.8
106 | COc1ccc(C2NCCc3cc(OC)c(OC)cc32)cc1 (centres undefined) | 2.5
107 | Oc1cc2c(cc1O)C(c1ccc3ccccc3c1)NCC2 (centres undefined) | >130
108 | COc1ccc(C2NCCc3cc(O)c(O)cc32)c(OC)c1 (centres undefined) | >14

molecular target: Human immunodeficiency virus type 1 reverse transcriptase (Human immunodeficiency virus 1) (UniProt Q72547); assay: Inhibition of HIV1 recombinant reverse transcriptase at 200 ug/ml; conditions: not given

Row | Structure (SMILES) | Inhibition [%]
109 | Cc1ccc(C2NCCc3cc(O)c(O)cc32)cc1 (centres undefined) | 28
110 | Oc1cc2c(cc1O)C(c1cccc(Cl)c1)NCC2 (centres undefined) | 20
111 | Oc1cc2c(cc1O)C(c1ccc3ccccc3c1)NCC2 (centres undefined) | 30

test system: Human immunodeficiency virus; assay: Inhibition of HIV replication in H9 cells; format: functional, organism-based; conditions: Human immunodeficiency virus 1, H9

Row | Structure (SMILES) | EC50 [µg/mL]
112 | CC1NCCc2cc(O)c(O)cc21 (centres undefined) | 0.117 (≈ 0.653 µM)
113 | COc1cc2c(cc1O)[C@@H](Cc1ccc(O)cc1)NCC2 | 0.8 (≈ 2.8 µM)

molecular target: Human immunodeficiency virus type 1 reverse transcriptase (Human immunodeficiency virus 1) (UniProt Q72547); assay: Inhibition of HIV1 recombinant reverse transcriptase at 210 ug/ml; conditions: not given

Row | Structure (SMILES) | Inhibition [%]
114 | CC1NCCc2ccc(O)c(O)c21 (centres undefined) | 48
